Assay results as given in ChEMBL document CHEMBL1143542, “Structure-activity relationships of bivalent aminoglycosides and evaluation of their microbiological activities” (2005).
≈ marks a conversion by molar mass, not a printed value.

What was measured:
Pseudomonas aeruginosa [1] = test: Susceptibility testing against Pseudomonas aeruginosa PAE_NUH01; R=Resistant; assay type: functional, organism-based
Method in brief: (§1)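 Disk diffusion susceptibility profiling of P. aeruginosa reference and clinical isolates against empirically used antipseudomonal antibiotics. Each isolate was categorised as susceptible, intermediate or resistant.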

Pseudomonas aeruginosa [2] = test: Susceptibility testing against Pseudomonas aeruginosa PAE_NUH06; R=Resistant; assay type: functional, organism-based; method in brief: as §1
Pseudomonas aeruginosa [3] = test: Susceptibility testing against Pseudomonas aeruginosa PAE_NUH22; S=Susceptible; assay type: functional, organism-based
Method in brief: (§2)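 Disk diffusion susceptibility profiling against a panel of empirically used antipseudomonal antibiotics. Each strain was categorised as susceptible (S) or intermediate (I).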

Pseudomonas aeruginosa [4] = test: Susceptibility testing against Pseudomonas aeruginosa PAE_NUH07; R=Resistant; assay type: functional, organism-based; method in brief: as §1
Pseudomonas aeruginosa [5] = test: Susceptibility testing against Pseudomonas aeruginosa PAE_NUH17; S=Susceptible; assay type: functional, organism-based; method in brief: as §2
Pseudomonas aeruginosa [6] = test: Susceptibility testing against Pseudomonas aeruginosa PAE_NUH18; S=Susceptible; assay type: functional, organism-based; method in brief: as §2
Pseudomonas aeruginosa [7] = test: Susceptibility testing against Pseudomonas aeruginosa PAE_NUH19; S=Susceptible; assay type: functional, organism-based; method in brief: as §2
Pseudomonas aeruginosa [8] = test: Susceptibility testing against Pseudomonas aeruginosa PAE_NUH04; R=Resistant; assay type: functional, organism-based; method in brief: as §1
Pseudomonas aeruginosa [9] = test: Susceptibility testing against Pseudomonas aeruginosa PAE_NUH24; S=Susceptible; assay type: functional, organism-based; method in brief: as §2
Pseudomonas aeruginosa [10] = test: Susceptibility testing against Pseudomonas aeruginosa ATCC 27853; S=Susceptible; assay type: functional, organism-based; method in brief: as §2
Pseudomonas aeruginosa [11] = test: Susceptibility testing against Pseudomonas aeruginosa PAE_NUH23; S=Susceptible; assay type: functional, organism-based; method in brief: as §2
Pseudomonas aeruginosa [12] = test: Susceptibility testing against Pseudomonas aeruginosa PAE_NUH20; S=Susceptible; assay type: functional, organism-based; method in brief: as §2
Pseudomonas aeruginosa [13] = test: Susceptibility testing against Pseudomonas aeruginosa PAE_NUH02; R=Resistant; assay type: functional, organism-based; method in brief: as §1
Pseudomonas aeruginosa [14] = test: Susceptibility testing against Pseudomonas aeruginosa PAE_NUH25; S=Susceptible; assay type: functional, organism-based; method in brief: as §2
Pseudomonas aeruginosa [15] = test: Susceptibility testing against Pseudomonas aeruginosa PAE_NUH03; R=Resistant; assay type: functional, organism-based; method in brief: as §1
Pseudomonas aeruginosa [16] = test: Susceptibility testing against Pseudomonas aeruginosa PAE_NUH05; R=Resistant; assay type: functional, organism-based; method in brief: as §1
Pseudomonas aeruginosa [17] = test: Susceptibility testing against Pseudomonas aeruginosa PAE_NUH21; S=Susceptible; assay type: functional, organism-based; method in brief: as §2
Staphylococcus aureus [18] = test: In vitro minimum inhibitory concentration against Staphylococcus aureus MRSA 3359; assay type: functional
Method in brief: (§3)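 Broth microdilution following CLSI M100-S12. Stocks were 10 mg/mL in water, diluted in Mueller–Hinton broth to a top level of 128, then serially 2-fold in plates. Bacteria in cation-adjusted Mueller–Hinton broth were mixed 1:1 with drug and incubated 16–20 h at 35 °C. MIC was the lowest concentration with no visible growth. Run in duplicate with no-antibiotic and no-inoculum (sterility) controls.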

Enterococcus faecalis = test: In vitro minimum inhibitory concentration against Enterococcus faecalis 29212; assay type: functional; method in brief: as §3
Staphylococcus aureus [19] = test: In vitro minimum inhibitory concentration against Staphylococcus aureus ATCC 29213; assay type: functional; method in brief: as §3
Pseudomonas aeruginosa [20] = test: In vitro minimum inhibitory concentration against Pseudomonas aeruginosa ATCC 27853; assay type: functional; method in brief: as §3
Escherichia coli = test: In vitro minimum inhibitory concentration against Escherichia coli ATCC 25922; assay type: functional; method in brief: as §3
Pseudomonas aeruginosa [21] = test: In vitro minimum inhibitory concentration against Pseudomonas aeruginosa PAO-1 Minimum inhibitory concentration against Pseudomonas aeruginosa PAO-1; assay type: functional; method in brief: as §3
Pseudomonas aeruginosa [22] = test: In vitro minimum inhibitory concentration against Pseudomonas aeruginosa PAO-1; assay type: functional; method in brief: as §3

For O=C(O)c1cn(C2CC2)c2cc(N3CCNCC3)c(F)cc2c1=O, which Activity (Pseudomonas aeruginosa [1]) is on record?
Its Activity is “Resistant”.

What about the Activity (Pseudomonas aeruginosa [2]) of the same molecule?
Its Activity is “Resistant”.

And the Activity (Pseudomonas aeruginosa [3])?
Its Activity is “Susceptible”.

And the Activity (Pseudomonas aeruginosa [4])?
The Activity was “Resistant”.

What about the Activity (Pseudomonas aeruginosa [5]) of the same molecule?
The Activity was “Susceptible”.

What about the Activity (Pseudomonas aeruginosa [6]) of the same molecule?
Its Activity is “Susceptible”.

And the Activity (Pseudomonas aeruginosa [7])?
Its Activity is “Susceptible”.

And the Activity (Pseudomonas aeruginosa [8])?
The Activity was “Resistant”.

And the Activity (Pseudomonas aeruginosa [9])?
Its Activity is “Susceptible”.

And the Activity (Pseudomonas aeruginosa [10])?
The Activity was “Susceptible”.

And the Activity (Pseudomonas aeruginosa [11])?
The Activity was “Susceptible”.

What about the Activity (Pseudomonas aeruginosa [12]) of the same molecule?
The Activity was “Susceptible”.

What about the Activity (Pseudomonas aeruginosa [13]) of the same molecule?
The Activity was “Resistant”.

And the Activity (Pseudomonas aeruginosa [14])?
Its Activity is “Susceptible”.

And the Activity (Pseudomonas aeruginosa [15])?
The Activity was “Resistant”.

What about the Activity (Pseudomonas aeruginosa [16]) of the same molecule?
The Activity was “Resistant”.

And the Activity (Pseudomonas aeruginosa [17])?
Its Activity is “Susceptible”.

What does the source list for CN(CCCCN(C)C[C@@H](O)CO[C@@H]1[C@@H](O)[C@H](O[C@H]2O[C@H](CN)[C@@H](O)C[C@H]2N)[C@@H](N)C[C@H]1N)C[C@H](O)CO[C@@H]1[C@@H](O)[C@H](O[C@@H]2O[C@H](CN)C[C@H](O)[C@H]2N)[C@@H](N)C[C@H]1N?
MIC (Staphylococcus aureus [18]): 20.9 µg/mL (≈ 24.8 µM); MIC (Enterococcus faecalis): 20.9 µg/mL (≈ 24.8 µM); MIC (Staphylococcus aureus [19]): 0.6 µg/mL (≈ 0.713 µM); MIC (Pseudomonas aeruginosa [20]): 10.4 µg/mL (≈ 12.4 µM); MIC (Escherichia coli): 5.2 µg/mL (≈ 6.18 µM); MIC (Pseudomonas aeruginosa [21]): 2.6 µg/mL (≈ 3.09 µM)

Which MIC (Staphylococcus aureus [18]) does the source give for NC[C@H]1O[C@H](O[C@H]2[C@H](OC[C@H](O)CN3CCN(C[C@@H](O)CO[C@@H]4[C@@H](O)[C@H](N)C[C@H](N)[C@H]4O[C@H]4O[C@H](CN)[C@@H](O)[C@H](O)[C@H]4N)CC3)[C@@H](O)[C@H](N)C[C@@H]2N)[C@H](N)[C@@H](O)[C@@H]1O here?
Its MIC is greater than 50 µg/mL.

What about the MIC (Enterococcus faecalis) of the same molecule?
Its MIC is greater than 50 µg/mL.

What about the MIC (Staphylococcus aureus [19]) of the same molecule?
The MIC was 12.5 µg/mL (≈ 14.8 µM).

And the MIC (Pseudomonas aeruginosa [20])?
Its MIC is 25 µg/mL (≈ 29.7 µM).

What about the MIC (Pseudomonas aeruginosa [22]) of the same molecule?
Its MIC is 25 µg/mL (≈ 29.7 µM).

What about the MIC (Escherichia coli) of the same molecule?
The MIC was 25 µg/mL (≈ 29.7 µM).

For NC[C@@H]1C[C@H](O)[C@@H](N)[C@H](O[C@H]2[C@H](O)[C@@H](OC[C@@H](O)CN[C@H]3CC[C@H](NC[C@@H](O)CO[C@@H]4[C@@H](O)[C@H](O[C@H]5O[C@H](CN)[C@@H](O)C[C@H]5N)[C@@H](N)C[C@H]4N)CC3)[C@H](N)C[C@@H]2N)O1, which MIC (Staphylococcus aureus [18]) is on record?
Its MIC is 16 µg/mL (≈ 19.1 µM).

And the MIC (Enterococcus faecalis)?
Its MIC is 32 µg/mL (≈ 38.1 µM).

And the MIC (Staphylococcus aureus [19])?
Its MIC is 0.5 µg/mL (≈ 0.596 µM).

What about the MIC (Pseudomonas aeruginosa [20]) of the same molecule?
The MIC was 2 µg/mL (≈ 2.38 µM).

What about the MIC (Escherichia coli) of the same molecule?
Its MIC is 4 µg/mL (≈ 4.77 µM).

And the MIC (Pseudomonas aeruginosa [21])?
Its MIC is 2 µg/mL (≈ 2.38 µM).

NC[C@H]1O[C@H](O[C@H]2[C@H](OC[C@H](O)CN3CC4CC3CN4C[C@@H](O)CO[C@@H]3[C@@H](O)[C@H](N)C[C@H](N)[C@H]3O[C@H]3O[C@H](CN)[C@@H](O)[C@H](O)[C@H]3N)[C@@H](O)[C@H](N)C[C@@H]2N)[C@H](N)[C@@H](O)[C@@H]1O was tested. Which MIC (Staphylococcus aureus [18]) did it give?
The MIC was greater than 50 µg/mL.

What about the MIC (Enterococcus faecalis) of the same molecule?
Its MIC is greater than 50 µg/mL.

And the MIC (Staphylococcus aureus [19])?
Its MIC is 12.5 µg/mL (≈ 14.6 µM).

What about the MIC (Pseudomonas aeruginosa [20]) of the same molecule?
Its MIC is 12.5 µg/mL (≈ 14.6 µM).

And the MIC (Pseudomonas aeruginosa [22])?
The MIC was 50 µg/mL (≈ 58.5 µM).

What about the MIC (Escherichia coli) of the same molecule?
The MIC was greater than 50 µg/mL.

Which results are given for NC[C@@H]1C[C@H](O)[C@@H](N)[C@H](O[C@H]2[C@H](O)[C@@H](OC[C@@H](O)CNCCCCNC[C@@H](O)CO[C@@H]3[C@@H](O)[C@H](O[C@H]4O[C@H](CN)[C@@H](O)C[C@H]4N)[C@@H](N)C[C@H]3N)[C@H](N)C[C@@H]2N)O1?
MIC (Staphylococcus aureus [18]): 16 µg/mL (≈ 19.7 µM); MIC (Enterococcus faecalis): 32 µg/mL (≈ 39.4 µM); MIC (Staphylococcus aureus [19]): 0.5 µg/mL (≈ 0.615 µM); MIC (Pseudomonas aeruginosa [20]): 2 µg/mL (≈ 2.46 µM); MIC (Escherichia coli): 4 µg/mL (≈ 4.92 µM); MIC (Pseudomonas aeruginosa [21]): 2 µg/mL (≈ 2.46 µM)

Which results are given for NC[C@H]1O[C@H](O[C@H]2[C@H](OC[C@H](O)CN[C@H]3CC[C@H](NC[C@@H](O)CO[C@@H]4[C@@H](O)[C@H](N)C[C@H](N)[C@H]4O[C@H]4O[C@H](CN)[C@@H](O)[C@H](O)[C@H]4N)CC3)[C@@H](O)[C@H](N)C[C@@H]2N)[C@H](N)[C@@H](O)[C@@H]1O?
MIC (Staphylococcus aureus [18]): 50 µg/mL (≈ 57.4 µM); MIC (Enterococcus faecalis): > 50 µg/mL; MIC (Staphylococcus aureus [19]): 50 µg/mL (≈ 57.4 µM); MIC (Pseudomonas aeruginosa [20]): 1.6 µg/mL (≈ 1.84 µM); MIC (Escherichia coli): 25 µg/mL (≈ 28.7 µM)

NC[C@@H]1C[C@H](O)[C@@H](N)[C@H](O[C@H]2[C@H](O)[C@@H](OC[C@@H](O)CNCCCNC[C@@H](O)CO[C@@H]3[C@@H](O)[C@H](O[C@H]4O[C@H](CN)[C@@H](O)C[C@H]4N)[C@@H](N)C[C@H]3N)[C@H](N)C[C@@H]2N)O1 was tested. Which MIC (Staphylococcus aureus [18]) did it give?
Its MIC is 10.4 µg/mL (≈ 13 µM).

And the MIC (Enterococcus faecalis)?
Its MIC is greater than 20.9 µg/mL.

And the MIC (Staphylococcus aureus [19])?
The MIC was 1.3 µg/mL (≈ 1.63 µM).

What about the MIC (Pseudomonas aeruginosa [20]) of the same molecule?
Its MIC is 2.6 µg/mL (≈ 3.25 µM).

And the MIC (Escherichia coli)?
The MIC was 20.9 µg/mL (≈ 26.2 µM).

What about the MIC (Pseudomonas aeruginosa [21]) of the same molecule?
The MIC was 1.3 µg/mL (≈ 1.63 µM).

For NC[C@H]1O[C@H](O[C@H]2[C@H](OC[C@H](O)CNCCCNCCNC[C@@H](O)CO[C@@H]3[C@@H](O)[C@H](N)C[C@H](N)[C@H]3O[C@H]3O[C@H](CN)[C@@H](O)[C@H](O)[C@H]3N)[C@@H](O)[C@H](N)C[C@@H]2N)[C@H](N)[C@@H](O)[C@@H]1O, which MIC (Staphylococcus aureus [18]) is on record?
The MIC was greater than 50 µg/mL.

What about the MIC (Enterococcus faecalis) of the same molecule?
The MIC was greater than 50 µg/mL.

What about the MIC (Staphylococcus aureus [19]) of the same molecule?
The MIC was greater than 50 µg/mL.

And the MIC (Pseudomonas aeruginosa [20])?
The MIC was greater than 50 µg/mL.

And the MIC (Escherichia coli)?
Its MIC is greater than 50 µg/mL.

What about the MIC (Pseudomonas aeruginosa [21]) of the same molecule?
Its MIC is greater than 50 µg/mL.
